Assay results from article PMC4112965 (Cell reports, 2014).

Columns and labels:
[1] = test system: casein kinase 2α; experiment: In vitro protein kinase activity assay, casein kinase 2α; assay type: biochemical, human; conditions: PASK vs casein kinase 2α2
[2] = test system: SREBP; experiment: SRE-driven luciferase; assay type: cell-based, human; conditions: for concentrations giving a significant reduction in SREBP activity: HepG2, SRE-Luc, 100nM insulin 6 h; for effects on cell morphology or growth rate: HepG2 cells, concentrations of the SRE-Luc experiment
Summary of the method: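 Transfection of HepG2 cells used Lipofectamine LTX, with pSRE-Luc plus CMV-driven Renilla luciferase. Cells were serum-starved overnight with vehicle or graded concentrations of test compound, then stimulated with 100 nM insulin for 6 h. Firefly and Renilla luciferase were read by dual-reporter assay. Data were normalised to vehicle-treated samples; n=3, mean ± SD.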

[3] = test system: Akt and S6K phosphorylation; experiment: Immunoblot of Akt and S6K phosphorylation in response to insulin in HepG2 cells; assay type: cell-based, human
Summary of the method: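 HepG2 cells received vehicle or graded concentrations of test compound, then 100 nM insulin for 6 h. Cell lysates were immunoblotted for phosphorylation state and abundance of Akt and S6K.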

[4] = test system: high-fructose diet (HFrD) fed rats; experiment: High-fructose diet Sprague-Dawley rats, oral dosing once/day for one week; assay type: in vivo
[5] = test system: SREBP-1 maturation in liver; experiment: High-fat and high-fructose diet rats, liver SREBP-1 maturation immunoblot; assay type: in vivo, rat; conditions: 10, 30 and 100 mg/kg; treated for the last 3 weeks of 18 weeks diet
Summary of the method: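 Rats were fed a high-fat plus high-fructose diet for 18 weeks and dosed once daily by oral gavage with vehicle or test compound over the final 3 weeks. Vehicle was 0.5% methylcellulose, 0.025% Tween-80 in water, with compound ground to a suspension. Animals were fasted 24 h and refed 12 h. Whole liver lysate and nuclear extract were immunoblotted for precursor and mature SREBP-1 plus control proteins.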

[6] = test system: SREBP-1c maturation; experiment: Immunoblot of precursor and mature SREBP-1c in HepG2 cells; assay type: cell-based, human
Summary of the method: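 HepG2 cells expressing GFP or 3xFlag-tagged precursor SREBP-1a or SREBP-1c were treated with test compound (30 and 50 μM), then 100 nM insulin for 6 h. Whole-cell lysate and nuclear extract were immunoblotted for precursor and mature SREBP-1c, and the mature:precursor ratio was determined.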

[7] = In vivo pharmacologic and pharmacokinetic properties
[8] = test system: HFrD-fed rats; experiment: High-fructose diet Sprague-Dawley rats, oral dosing once/day for 90 days; assay type: in vivo, rat
[9] = test system: adipose tissue; conditions: accompanied by decreased expression of SREBP-1; ref Pereira et al., 2013; cited from earlier work
[10] = test system: 50 other protein kinases; experiment: In vitro specificity panel of 50 other protein kinases; assay type: biochemical, human; conditions: 100μM
[11] = test system: Rat primary hepatocytes; experiment: 14C-acetate incorporation into lipids in rat primary hepatocytes; assay type: cell-based
Summary of the method: (§1)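 HepG2 cells or rat primary hepatocytes were pre-treated overnight in serum-free medium with vehicle or 10 μM test compound. They then got fresh medium with vehicle or […] test compound plus 100 nM insulin for 6 h, labelled with 10 μCi/ml [1-14C]-acetate for the last 4 h. Lysis was in 0.5% Triton X-100, lipids were extracted with chloroform:methanol 2:1, and the organic phase was scintillation-counted. Counts were normalised to lysate protein; n=3, mean ± SD.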

[12] = test system: HepG2 cells; experiment: 14C-acetate incorporation into lipid; assay type: cell-based, human; conditions: 10 μM, HepG2, 14C-acetate
Summary of the method: as §1

[13] = test system: Rat primary hepatocytes; experiment: qRT-PCR of SREBP-1c target genes in insulin-stimulated rat primary hepatocytes; assay type: cell-based
Summary of the method: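 Rat primary hepatocytes were isolated, plated, and pre-treated 16 h with DMSO or test compound, then stimulated with insulin or vehicle over a 12 h time course. FASN, GCK and SREBP-1c mRNAs were measured by qRT-PCR, normalised to r36B4, with the vehicle-treated unstimulated group set as 1; n=3, mean ± SEM.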

[14] = biological target: PASK (Homo sapiens, UniProt Q96RG2); experiment: In vitro protein kinase activity assay, purified PASK; assay type: biochemical; conditions: 100μM
Summary of the method: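 Purified PASK kinase activity measured with vehicle or test compound at the indicated concentrations. Activity is expressed as percent of vehicle-treated activity.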

Sequence of PASK (Q96RG2 whole entry): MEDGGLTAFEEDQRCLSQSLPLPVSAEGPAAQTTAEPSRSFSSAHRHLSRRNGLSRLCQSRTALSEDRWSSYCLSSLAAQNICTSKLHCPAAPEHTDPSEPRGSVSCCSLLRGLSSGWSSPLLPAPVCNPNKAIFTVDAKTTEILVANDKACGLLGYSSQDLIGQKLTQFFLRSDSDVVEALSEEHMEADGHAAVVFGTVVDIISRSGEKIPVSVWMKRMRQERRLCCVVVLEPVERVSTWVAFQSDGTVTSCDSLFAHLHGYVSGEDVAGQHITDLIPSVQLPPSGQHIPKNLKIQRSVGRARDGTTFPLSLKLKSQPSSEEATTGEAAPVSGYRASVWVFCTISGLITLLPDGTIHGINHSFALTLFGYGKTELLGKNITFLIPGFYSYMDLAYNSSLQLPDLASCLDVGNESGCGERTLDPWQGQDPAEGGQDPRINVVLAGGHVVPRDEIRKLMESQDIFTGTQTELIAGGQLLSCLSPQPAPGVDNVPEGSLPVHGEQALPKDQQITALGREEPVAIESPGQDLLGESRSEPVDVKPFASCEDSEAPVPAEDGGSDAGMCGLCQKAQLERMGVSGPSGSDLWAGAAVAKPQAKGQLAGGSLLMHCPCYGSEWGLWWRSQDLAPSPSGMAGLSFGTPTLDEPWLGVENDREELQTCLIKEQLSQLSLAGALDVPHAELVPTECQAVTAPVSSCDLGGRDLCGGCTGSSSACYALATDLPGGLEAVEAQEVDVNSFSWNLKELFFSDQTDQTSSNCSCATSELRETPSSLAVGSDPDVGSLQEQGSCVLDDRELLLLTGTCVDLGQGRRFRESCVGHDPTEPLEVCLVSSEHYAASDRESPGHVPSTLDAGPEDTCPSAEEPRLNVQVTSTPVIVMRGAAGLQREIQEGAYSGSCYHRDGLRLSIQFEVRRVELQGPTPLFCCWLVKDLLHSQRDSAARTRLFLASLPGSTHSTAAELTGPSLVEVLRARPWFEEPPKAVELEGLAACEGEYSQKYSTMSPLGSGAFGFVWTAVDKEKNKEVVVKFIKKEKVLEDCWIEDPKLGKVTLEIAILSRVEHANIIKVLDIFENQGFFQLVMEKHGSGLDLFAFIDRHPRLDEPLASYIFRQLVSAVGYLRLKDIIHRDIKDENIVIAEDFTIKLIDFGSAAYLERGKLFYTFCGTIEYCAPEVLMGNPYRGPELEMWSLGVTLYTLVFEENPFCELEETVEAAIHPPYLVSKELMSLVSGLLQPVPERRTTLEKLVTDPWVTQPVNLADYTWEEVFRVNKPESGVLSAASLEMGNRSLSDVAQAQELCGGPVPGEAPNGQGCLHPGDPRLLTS

SMILES: CC(C)N(C)c1nc2cc(C(=O)O)ccc2nc1-c1ccc(F)cc1 [BioE-1115]
- fold more potent as an inhibitor of PASK than of casein kinase 2α2 [1]: roughly 2500 fold
- concentrations giving a significant reduction in SREBP activity [2]: above 10 μM
- effects on cell morphology or growth rate [2]: without any observable effects
- phosphorylation of Akt or S6K in response to insulin [3]: neither compound impaired
- hepatic expression of SREBP-1c target genes ([4]; 1 or 3 mg/kg oral once/day, one week): no difference from vehicle-treated rats
- hepatic expression of Gpat1, Fasn and all other SREBP-1c target genes analyzed ([4]; 10, 30 and 100 mg/kg oral once/day, one week): dose-dependent suppression
- HOMA-IR ([4]; calculated measure of insulin resistance): decreased in a dose-dependent manner
- hepatic SREBP-1c and SREBP-1a mRNA ([4]; highest doses): modestly decreased
- body weight ([4]; oral once/day, one week): Neither dose of BioE-1115 caused a significant change
- hepatic TAG ([4]; oral once/day, one week): decrease
- hepatic expression of HMG-CoA synthase 1 and SREBP-2 ([4]; oral once/day, one week): induced in a dose-dependent manner
- liver weight ([4]; oral once/day, one week): Neither dose of BioE-1115 caused a significant change
- serum TAG ([4]; oral once/day, one week): decreased in a dose-dependent manner
- serum cholesterol ([4]; oral once/day, one week): basically unaffected
- serum glucose ([4]; oral once/day, one week): significant decrease
- serum insulin levels ([4]; oral once/day, one week): slightly lower
- SREBP-1 maturation in liver [5]: suppressed
- SREBP-1c maturation (mature:precursor SREBP-1c ratio) ([6]; 30 and 50μM): suppressed
- in vivo pharmacologic and pharmacokinetic properties relative to BioE-1197 [7]: more favorable
- hepatic Fasn and Acc1 expression ([8]; 3 mg/kg, 90 days): significantly suppressed
- hepatic Fasn and Acc1 expression ([8]; 10, 30 and 100 mg/kg, 90 days): restored to that in normal chow fed animals
- serum glucose levels as measured by glycated hemoglobin (HbA1c) ([8]; 90-day study): decreased
- expression of SREBP-1c or its target genes in abdominal fat ([8]; 90 days): no significant differences
- expression of SREBP-1c or its target genes in gastrocnemius muscle ([8]; 90 days): no significant differences
- body weight ([8]; after 51 days of dosing): no drug-dependent difference
- body weight ([8]; after 90 days of dosing): no drug-dependent difference
- serum triglycerides ([8]; after 90 days of treatment): significant dose-responsive decrease
- overt toxicity upon extended treatment ([8]; doses 10–30 fold higher than those required for significant effects on lipogenic gene expression and serum triglycerides): no overt toxicity
- serum triglycerides ([8]; interim timepoint of 45 days): significant dose-responsive decrease

SMILES: CO[C@H]1C[C@@H]2CC[C@@H](C)[C@@](O)(O2)C(=O)C(=O)N2CCCC[C@H]2C(=O)O[C@H]([C@H](C)C[C@@H]2CC[C@@H](O)[C@H](OC)C2)CC(=O)[C@H](C)/C=C(\C)[C@@H](O)[C@@H](OC)C(=O)[C@H](C)C[C@H](C)/C=C/C=C/C=C/1C [rapamycin]
- lipogenesis in adipose tissue [9]: decreased lipogenesis

SMILES: C[C@H]1CCCN1c1nc2cc(C(=O)O)ccc2nc1-c1ccc(F)cc1 [BioE-1197]
- activity of the majority of the 50 kinases [10]: either unaffected or only modestly inhibited
- number of other kinases substantially inhibited ([10]; of 50 kinases other than PASK): 8
- insulin-induced increase in lipogenesis (14C-acetate incorporation into lipids) [11]: completely abolished
- decrease in 14C incorporation into lipids [12]: ~ 60%
- mRNA encoding SREBP-1c ([13]; basal and insulin-stimulated conditions): significant decrease
- insulin-induced increase in FASN and GCK mRNAs ([13]; pre-treated 16 h, insulin over 12 h timecourse): either blunted or abolished
- concentrations giving a significant reduction in SREBP activity [2]: > 3 µM
- effects on cell morphology or growth rate [2]: without any observable effects
- phosphorylation of Akt or S6K in response to insulin [3]: neither compound impaired
- hepatic expression of the gene encoding HMG-CoA reductase ([4]; oral once/day, one week): significantly decreased
- PASK activity at extremely high concentration [14]: essentially completely inactivated
- suppression of SREBP-1c maturation compared with BioE-1428 ([6]; quantified over five independent experiments): significantly more efficacious
